Measles CPE – compounds protecting cells from measles virus cytopathic effect, primary screen, measles RdRp inhibitor project, single point, MLSMR library, absorbance | Measles virus-infected cells, CPE protection | protection (pct of control), % at 4 µM | 1.5% of 140,000 active; in the data active = protection mostly above about 24%, no sharp cut-off; inactive = mostly below about 26%
Yeast lifespan up – compounds extending yeast replicative lifespan, primary screen, S. cerevisiae, OD615; inhibition of the nicotinamide effect, % at 10 µM; 0.68% of 130,000 active; S. cerevisiae growth with nicotinamide; deaD strain in restrictive glucose medium; AID 775, 2007;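 active = inhibition above a set limit, placed 3 SD over the median of all compounds, cut at about 26% in these data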
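Test system: DeaD-strain S. cerevisiae / Buffer or medium: restrictive glucose medium / Also added: nicotinamide 1.5 mM / Doses: one concentration, 10 µM, DMSO 0.25% / Schedule: 48 h at 30 °C / Signal: OD615 measurement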
RAM network inh – inhibitors of the yeast RAM network, primary screen, dse1pr::URA3 reporter, 5-FOA selection; AID 868, 2007; inhibition, % at 50 µM; S. cerevisiae dse1pr::URA3 reporter, 5-FOA growth OD615, 2 d; analog-sensitive cbk1-as2 kinase mutant strain; 1.8% of 190,000 active;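 active = inhibition above a set limit, 3 SD over mean compound inhibition, cut at about 8.4% in these data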;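 note: inhibition rescues growth on 5-FOA so higher OD means more RAM inhibition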
BB579 growth dn – growth inhibitors of yeast BB579 in restrictive medium, primary screen, yeast lifespan-shortening project, S. cerevisiae; OD615, 48 h; inhibition, % at 10 µM; 0.51% of 140,000 active;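 active = inhibition above a set limit, 3 SD over the mean compound inhibition, cut at about 44% in these data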
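Detection: OD615 turbidity measurement; Material: Saccharomyces cerevisiae DeaD strain BB579, replicative lifespan model yeast; Timing: 48 h exposure, 30 °C; Doses: single 10 µM dose; Medium: CSMM-D restrictive synthetic medium containing dextrose (glucose); Controls: amphotericin B at 10 µg/mL as positive control.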
Numbers stand for hits; . = inactive; / = not tested or not shown. A selection: hits, their analogues and other compounds. The true share with any hit is near 3.8%.

SMILES	Measles CPE	Yeast lifespan up	RAM network inh	BB579 growth dn
Cc1cc(C)n(-c2ccc(C(=O)NC3=NCCS3)cc2)n1	34.9	.	.	.
CS(=O)(=O)c1sc2nc(-c3cccs3)cc(-c3ccccc3)c2c1N	.	.	11	.
CC(C)C1C(c2ccccc2)N(C)C(c2ccccc2)CC1(O)c1ccccc1 (stereo not drawn)	.	46	.	.
O=C(C1=C[C@H](c2ccc3c(c2)OCO3)C[C@H](OCc2ccc(CO)cc2)O1)N1CCOCC1	/	/	10	/
COc1ccc([N+](=O)[O-])cc1NC(=O)c1ccco1	/	/	.	/
Cc1ccc(OC(C)C(=O)N=Nc2c(O)[nH]c3ccc([N+](=O)[O-])cc23)cc1 (stereo not drawn)	/	/	.	/
COc1cccc(NC(=O)CSc2nnc(-c3cccc(OC(C)C)c3)n2N)c1	.	.	11	.
O=C(CNC(=S)N(Cc1ccccc1F)C1CCCCC1)NCC1CCCO1 (stereo not drawn)	/	/	.	/
O=C(CN(C(=O)C1CSC(=O)C1)c1ccccc1F)NCc1ccc2c(c1)OCO2 (stereo not drawn)	63.0	.	.	.
CCCn1c(SCC(=O)Nc2sc(C)c(C)c2C(=O)OCC)nc2c1c(=O)n(C)c(=O)n2C	31	.	.	.
Cc1nn(-c2nc3ccccc3s2)c(C)c1Oc1ccccc1O	43.8	.	.	.
CCC(=O)NC(/C=C/c1ccccc1)c1cc([N+](=O)[O-])c2cccnc2c1O (stereo not drawn)	.	.	10.7	.
COc1ccc(CCN2C(=O)C(O)=C(C(=O)c3ccco3)C2c2cccs2)cc1OC (stereo not drawn)	.	83	.	.
Cc1ccc(NC(=S)N2CCCCC2CO)cc1C (stereo not drawn)	/	/	.	/
COc1ccccc1NC(=O)Cn1cc(C(=O)c2ccco2)c2ccccc21	/	/	.	/
Cc1cc(C)n(-c2ccc(C(=O)OCC(=O)Nc3ccccc3[N+](=O)[O-])cc2)n1	.	.	.	.
Cc1scc(C(=O)N2CCN(S(C)(=O)=O)CC2)c1-c1ccccc1	.	.	.	.
O=C(Nc1ccc(C(F)(F)F)cc1)c1cc(S(=O)(=O)NCC2COc3ccccc3O2)ccc1F (stereo not drawn)	.	.	8.4	.
Oc1c(C(Nc2nc3ccccc3s2)c2ccco2)ccc2cccnc12 (stereo not drawn)	.	.	.	74
COc1cc(/C=C2/SC(=S)N(c3ccccc3)C2=O)ccc1Oc1nc(N2CCOCC2)nc(N2CCOCC2)n1	.	.	9.3	.
O=c1c2ccccc2sn1-c1ccccc1	.	41	.	.
CCN(CC)S(=O)(=O)c1ccc(C)c(NC(=S)Nc2cccc(S(=O)(=O)N3CCCCCC3)c2)c1	.	.	9.0	.
CNC(=O)c1ccc2c(c1)nnn2C	.	.	.	.
CCN(CC)S(=O)(=O)c1cccc(NC(=O)c2ccc(-n3nc(C)cc3C)cc2)c1	.	.	.	.
O=C(CSCc1cccc(Br)c1)NC1CC1	.	.	.	.
SMILES	Measles CPE	Yeast lifespan up	RAM network inh	BB579 growth dn
CCCCNC(=S)N(C)/N=C/c1sc(N2CCCCC2)nc1-c1cccs1	.	.	9.9	.
COc1ccccc1NC(CC(=O)c1ccccc1)C(=O)OCC(=O)c1ccc(F)cc1 (stereo not drawn)	.	.	10.8	.
N#CCCn1nc(-c2ccc(Br)cc2)cc1Nc1ccccc1NC(=O)C(F)(F)F	.	.	10	.
COc1ccc(C(=O)N2CCN(c3ccc([N+](=O)[O-])c(-n4nc(C)cc4C)c3)CC2)cc1	23	.	.	.
Cc1cc(C)c(S(=O)(=O)Nc2ccc(O)cc2)c(C)c1	.	.	.	.
CC(C)CN=Cc1c(O)c([N+](=O)[O-])cc2oc3c(c12)CCCC3	.	.	.	68.1
CCCCn1c(/N=C/c2ccccc2NS(=O)(=O)c2ccc(C)cc2)nc2ccccc21	.	68.2	.	.
Cc1ccc(NC(=O)COC(=O)C(NS(=O)(=O)c2ccc(Cl)cc2)C(C)O)cc1C (stereo not drawn)	.	.	.	.
O=C(CC12CC3CC(CC(C3)C1)C2)NC(=S)NCc1ccccc1	.	.	9.4	.
COc1ccc(-c2cc(C(=O)Nc3ccccc3SC)no2)cc1OC	.	.	8.7	.
COC(=O)CSc1nc2ccc(NC(=O)c3ccccc3C(=O)N3CCOCC3)cc2s1	.	.	9.1	.
O=C(Nc1cc2cc([N+](=O)[O-])ccc2oc1=O)c1cccs1	/	/	.	/
O=C(Oc1ccc2ccccc2c1Br)N1CCCCCC1	47	.	.	.
NC(=O)CSc1nnc(-c2ccc([N+](=O)[O-])cc2)o1	/	/	.	/
CC(=O)C1=C(O)CCC1=NCCc1ccccc1	29	.	.	.
O=C(CCc1nc2ccccc2c(=O)[nH]1)Nc1ccc(Cl)c(Cl)c1	31	.	.	.
O=C(CCSc1ccc(Br)cc1)Nc1cccnc1	/	/	.	/
C=CCSc1nc(N)c(C(=O)Nc2ccccc2OC)cc1C(=O)Nc1ccccc1	.	.	.	.
COc1ccc(NCc2nc3ccccc3n2CCOc2ccccc2)cc1	.	56	.	.
C=CCn1c(SCC(=O)N2CCc3ccccc3C2)nc2sc(C)cc2c1=O	33	.	.	.
CC1(C)C=Cc2c(c3c(c4c(=O)c(-c5ccc(O)cc5)coc24)OC(C)(C)CC3)O1	/	/	.	/
O=C(COC(=O)c1cccs1)Nc1ccc(S(=O)(=O)N2CCOCC2)cc1	.	.	.	.
COc1ccc(/C=C(\NC(=O)c2ccccc2)C(=O)OCC2CCCN3CCCCC23)cc1OC (stereo not drawn)	/	/	.	/
COc1cccc(/C=N/N2C(=O)CSC2=S)c1O	.	.	.	72.3
Cc1ccsc1/C=C/c1ccc2cccc(O)c2n1	.	.	.	.
SMILES	Measles CPE	Yeast lifespan up	RAM network inh	BB579 growth dn
CCOC(=O)N1CCN(C(=O)c2cnn3c(C)c(Cc4ccc(C)cc4)c(C)nc23)CC1	.	.	.	.
CC(C)C(C)NC(=O)CN1C(=O)NC2(CCCc3ccccc32)C1=O (stereo not drawn)	/	/	.	/
CC1CCCC(C)N1C(=O)c1cc(-c2ccc(Cl)c(Cl)c2)on1 (stereo not drawn)	.	.	10.6	.
COc1ccc(C2C3=C(CC(C)(C)CC3=O)Nc3c2c(=O)[nH]c(=O)n3Cc2ccccc2)cc1OC (stereo not drawn)	.	.	.	.
N#Cc1ccccc1S(=O)(=O)N1CCN(CC(O)c2ccccc2)CC1 (stereo not drawn)	/	/	.	/
COC(=O)c1sc2nc(CN3CCN(c4cccc(C(F)(F)F)c4)CC3)[nH]c(=O)c2c1C	.	.	.	.
Cc1ccc(Nc2cc(-n3cccn3)ncn2)c(C)c1	.	.	.	.
Cc1nc2ccc(NC(=S)N3CCOCC3)cc2nc1C	/	/	.	/
O=C(O)c1cnc(-c2ccccc2)nc1Oc1ccc(Cl)cc1	/	/	.	/
CC(C)Cc1ccc(C(C)NC(=O)c2ccc(=O)[nH]c2)cc1 (stereo not drawn)	/	/	.	/
CC1(C)CCCN(C(=O)N2c3ccccc3Sc3ccccc32)C1	.	.	11.4	.
CN1/C(=C\C=C2/SC(=S)N(CC(=O)O)C2=O)C(C)(C)c2ccccc21	/	/	9.1	/
Nc1cccc2c1C(=O)N(C(=O)c1ccc(Cl)c(S(=O)(=O)N3CCCCCC3)c1)C2=O	.	75.4	.	.
CN(C)c1ccc(N=Nc2ccc(S(=O)(=O)O)cc2)c2ccccc12	/	/	10.3	/
O=C1c2ccccc2C(=O)N1c1ncc(Cc2ccc(Cl)cc2)s1	.	47.1	.	.
Nc1c(-c2ccccc2)nc(Cl)nc1-c1ccccc1	.	.	.	.
